# D1 allo mod: allosteric modulators of human D1 dopamine receptor; HEK293 D1, CRE-luciferase, dopamine EC30 potentiation; actives deviate in either direction; B-score at 10 µM; AID 641; 5.9% of 58,000 active;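 active = luminescence count or its row- and column-corrected plate score outside the 99.7% band of the plate's sample wells, on either side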
# RORA act: activators of human nuclear receptor RORA; P35398; CHO-K1 Gal4-RORA LBD luciferase reporter, luminescence; percent increase over mock-subtracted basal signal; activation, % at 10 µM; 1.5% of 65,000 active; AID 560;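 active = activation above the mean of all tested compounds plus 3 SD, cut at about 49% in these data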;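 note: 0% = DMSO-treated RORA cells and 100% = added signal equal to DMSO minus mock-transfected cells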
# SF1 activator: activators of human nuclear receptor SF-1. AID 522. CHO-K1 Gal4-SF-1 LBD luciferase reporter; % increase over DMSO SF-1-specific signal. 1.9% of 65,000 active. activation, % at 10 µM;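 active = activation above the mean activation of all tested compounds plus 3 SD, cut at about 50% in these data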
#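 Test system: CHO-K1 cells co-transfected with Gal4 DBD–human SF-1 LBD, 5xGal4 luciferase reporter. Quantity: 4,000 cells per well. Compound: 10 µM only. Incubation: compound added 1 h post-seeding, 20 h exposure at 37 °C, 5% CO2. Detection: SteadyLite luciferase luminescence. Replication: one test per compound.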
# M1 antag: antagonists of rat M1 muscarinic receptor; AID 628; B-score at 10 µM; P08482; CHO-M1 cells, Fluo-4 calcium, ACh EC80 antagonist mode; hits give low values; 3.4% of 64,000 active;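 active = calcium fluorescence response, raw or row-and-column corrected B-score, differing from the plate sample mean either way at a set confidence level, mostly lower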
# Target sequence (P08482 whole entry, looked up): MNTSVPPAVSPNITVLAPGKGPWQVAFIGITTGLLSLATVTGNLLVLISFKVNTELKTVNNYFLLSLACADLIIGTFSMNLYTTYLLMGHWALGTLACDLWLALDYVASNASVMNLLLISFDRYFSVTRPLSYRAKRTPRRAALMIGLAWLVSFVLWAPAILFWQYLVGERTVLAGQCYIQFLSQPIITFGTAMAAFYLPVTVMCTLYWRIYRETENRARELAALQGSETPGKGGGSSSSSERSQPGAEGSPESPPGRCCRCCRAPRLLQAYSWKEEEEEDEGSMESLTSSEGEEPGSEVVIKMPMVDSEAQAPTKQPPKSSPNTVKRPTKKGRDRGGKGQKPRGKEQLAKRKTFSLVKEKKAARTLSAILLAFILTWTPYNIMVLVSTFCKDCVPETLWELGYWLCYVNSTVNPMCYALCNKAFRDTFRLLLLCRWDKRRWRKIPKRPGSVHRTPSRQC
# M1 ag: M1 muscarinic receptor agonism; AID 626; CHO-M1 cells, Fluo-4 calcium fluorescence, agonist mode; hits give high values; B-score at 10 µM; 3% of 64,000 active;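 active = fluorescence rise, raw or as B-score row- and column-corrected plate score, outside the 99.7% band of its plate's samples, either direction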
# mHtt clearance: compounds clearing mutant huntingtin protein | AID 853 | 0.42% of 47,000 active | inhibition, % at 1.5 µM | HeLa Exon1htt(103Q)mCFP, aggregate imaging; zero = plate's median compound well;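 active = inhibition of aggregate fluorescence above about 70%, also judged a hit by eye on the cell image, limit read from the data, passing the limit was not always enough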;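 note: cells exposed to compound for three days before fixation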
# M1 antag conf: M1 muscarinic receptor (rat) antagonism, confirmed; shares compounds with M1 antag; CHO-M1 cells, Fluo-4 calcium, ACh EC80 antagonism; hits give low values; calcium response (max-min fluorescence) at 10 µM; 43% of 1,700 active; AID 677;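 active = calcium response below the same-plate mean of wells given acetylcholine alone at its 80%-effect dose, minus 3 SD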;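 note: raw fluorescence intensity difference in arbitrary instrument units and not normalized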
# mGluR4 antag: selectivity test for M1 antagonists: human mGluR4 receptor. CHO-mGluR4 calcium flux, Fluo-4 fluorescence, glutamate EC80; hits give low values. 0.9% of 1,700 active. AID 678. fluorescence response (max-min) at 10 µM. shares compounds with M1 antag;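 active = fluorescence response below the plate's average for near-maximal glutamate wells, less 3 SD of those wells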;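 note: raw unnormalized fluorescence span taken in the window right after glutamate addition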
# Starred values were filed as active, the others as inactive; . = not tested or not shown. Hits are enriched below; roughly 11% of the tested compounds scored in any of these assays.
SMILES,D1 allo mod,RORA act,SF1 activator,M1 antag,M1 ag,mHtt clearance,M1 antag conf,mGluR4 antag
Cc1ccc2nc(-c3ccccn3)oc2c1,-4.6,-39,11,0.001,0.22,-86,.,.
CCN1CCN(c2ncc(C(=O)Nc3ccccc3C(=O)OC)c3ccccc23)CC1,-0.099,21,6,-14*,-1.8,-28,166*,203
Cc1cc(C)c2c(CN3CCN(Cc4ccc5c(c4)OCO5)CC3)cc(=O)oc2c1,-0.02,1,-2,-10*,-0.2,.,61*,299
O=C(CCN1CCN(c2ccccc2F)CC1)Nc1ccccc1F,2.9,-22,5,-0.51,-0.21,-39,.,.
OC(CCN1CCCCC1)(c1ccccc1)c1ccccc1,-0.43,9,6,-12*,1.9,.,23*,244
CCOc1ccc(NC(=O)CSc2nccn2C)cc1,-0.093,17,35,-0.66,-0.39,-7,.,.
O=C(O)CC(c1cccc2ccccc12)n1cccc1 (stereo unspecified),.,.,.,.,.,16,.,.
Nc1cc(N)nc(SCC(=O)Nc2ccccc2)n1,.,.,.,.,.,21,.,.
Cn1nnnc1SCc1csc(Nc2ccccc2)n1,0.1,42,33,-0.054,-0.75,.,.,.
Cc1ccc(S(=O)(=O)CC#CCOC(=O)c2ccc([N+](=O)[O-])cc2)cc1,.,.,.,.,.,10,.,.
O=C(Cc1ccccc1)Nc1cccc(-c2nc3ncccc3o2)c1,1.5,-7,13,-0.18,-0.35,20,.,.
Cc1onc(-c2c(F)cccc2Cl)c1C(=O)Nc1nnc(C2CC2)s1,.,-16,-15,-4.1*,1.1,-17,481*,223
COCc1nnc(NC(=O)c2sc3ccccc3c2Cl)s1,-1.5,-1,49,0.53,-0.46,-44,.,.
O=C(CCCCCn1c(=O)[nH]c2ccccc2c1=O)NCCCN1CCN(c2ccccc2F)CC1,-1.8,-13,9,-3.5*,0.31,.,506,220
COC(=O)CCCc1nc2ccccc2s1,-0.12,-4,-14,-2.5*,-1.1,.,633,239
O=C(Nc1cccc2ncccc12)c1ccc(-c2ccc(Br)cc2)o1,.,.,.,.,.,-4,.,.
O=C(CCN1C(=O)C2C3C=CC(C3)C2C1=O)Nc1ccc2c(c1)OCO2 (stereo unspecified),-0.3,12,4,-2.6*,0.31,62,588,211
CCOC(=O)c1ccc(Nc2nc(-c3cccnc3)nc3ccccc23)cc1,.,.,.,.,.,19,.,.
CCNc1nc(NCC)nc(OCCNS(=O)(=O)c2cc(C)ccc2C)n1,-0.83,1,-5,-1.7,-1.4,44,.,.
C=CCN1C(=Nc2cccnc2)SCC1(O)c1ccc(C)cc1 (stereo unspecified),-0.19,-15,-10,-2.2*,2,-47,478*,203
O=C(NCc1ccc(OC(F)(F)F)cc1)C1CC(c2c(Cl)cccc2Cl)=NO1 (stereo unspecified),.,.,.,.,.,-7,.,.
CCOC(=O)/C=C1\SCC(=O)N1CC(=O)Nc1ccc2c(c1)CCC2,0.039,0,7,-1.9*,0.39,.,652,183
CCOC(=O)c1[nH]c2cc(OC)c(OC)cc2c1NC(=O)c1ccc2c(c1)OCO2,.,-4,5,-0.29,0.47,3,.,.
CCOc1ccccc1N1Cc2cc(C)c(C)cc2C1,0.052,35,20,-1.5*,-0.041,6,655,231
COc1ccc(OCc2nc3ccccc3[nH]2)cc1,.,.,.,.,.,38,.,.
